{"source": "ChEMBL document CHEMBL4007461", "about": "“Synthesis, Antiviral Potency, in Vitro ADMET, and X-ray Structure of Potent CD4 Mimics as Entry Inhibitors That Target the Phe43 Cavity of HIV-1 gp120” (J Med Chem, 2017)", "key": {"[1]": {"experiment": "Inhibition of CYP1A in human liver microsomes using ethoxyresorufin as substrate after 5 mins in presence of NADPH by LC-MS/MS analysis"}, "[2]": {"tested_on": "Human immunodeficiency virus 1", "experiment": "microbe, parasite or virus in culture", "details": "Human immunodeficiency virus 1, subtype A2/D QG393.60M.ENV.B8"}, "[3]": {"tested_on": "Human immunodeficiency virus 1", "experiment": "Antiviral activity against ENV pseudotyped CCR5-tropic HIV1 subtype D QD435.100M.ENV.A4", "format": "functional", "details": "Human immunodeficiency virus 1, subtype D QD435.100M.ENV.A4", "summary_of_the_method": "(§1)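 Env-pseudotyped viruses made by co-transfecting HEK293T cells with an Env-deleted pSG3 backbone (8 µg) and an Env-expression plasmid (8 µg). Supernatants were harvested 2 days after transfection, filtered, titered and stored at −80 °C. They were used for single-cycle infection, and IC50 was taken from percent inhibition.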"}, "[4]": {"tested_on": "Human immunodeficiency virus 1", "experiment": "microbe, parasite or virus in culture", "details": "Human immunodeficiency virus 1, subtype A/G CRF02_AG clone 278"}, "[5]": {"experiment": "Inhibition of HIV1 reverse transcriptase by colorimetric assay", "set-up": "species or system Human immunodeficiency virus 1", "summary_of_the_method": "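HIV-1 reverse transcriptase activity measured with a commercial colorimetric reverse transcriptase kit, following the maker's instructions.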"}, "[6]": {"tested_on": "Human immunodeficiency virus 1", "experiment": "Antiviral activity against ENV pseudotyped CCR5-tropic HIV1 p9021_14.B2.4571", "format": "functional", "details": "Human immunodeficiency virus 1, p9021_14.B2.4571"}, "Cytochrome P450 2C19": {"target": "Cytochrome P450 2C19 (Homo sapiens, UniProt P33261)", "sequence (P33261 whole entry)": "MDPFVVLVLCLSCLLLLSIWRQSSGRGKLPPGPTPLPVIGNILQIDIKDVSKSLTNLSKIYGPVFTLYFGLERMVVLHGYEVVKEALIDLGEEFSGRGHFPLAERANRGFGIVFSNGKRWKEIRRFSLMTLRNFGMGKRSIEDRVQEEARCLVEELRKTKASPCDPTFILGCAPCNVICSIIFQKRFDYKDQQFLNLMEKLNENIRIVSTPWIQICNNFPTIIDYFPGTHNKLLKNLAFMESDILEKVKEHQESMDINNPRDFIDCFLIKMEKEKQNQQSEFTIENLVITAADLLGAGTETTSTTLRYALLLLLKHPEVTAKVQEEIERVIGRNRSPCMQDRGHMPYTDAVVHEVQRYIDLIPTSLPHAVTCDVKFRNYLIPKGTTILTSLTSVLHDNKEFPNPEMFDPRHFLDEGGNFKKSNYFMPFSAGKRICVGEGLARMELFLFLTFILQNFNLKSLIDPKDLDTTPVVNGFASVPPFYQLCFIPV", "experiment": "Inhibition of CYP2C19 in human liver microsomes using mephenytoin as substrate after 60 mins in presence of NADPH by LC-MS/MS analysis", "format": "ADME"}, "[7]": {"tested_on": "Human immunodeficiency virus 1", "experiment": "microbe, parasite or virus in culture", "details": "Human immunodeficiency virus 1, subtype C Du422, clone 1"}, "MT2": {"tested_on": "MT2", "experiment": "Cytotoxicity against human MT2 cells incubated for 4 days by XTT assay", "format": "cell-based", "details": "mt2, 96 h, 96 h", "summary_of_the_method": "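Run alongside the MT-2 multicycle infection assay. Compound at graded concentrations mixed with an equal volume of MT-2 cells (10^5 cells/ml). Medium replaced next day and culture continued four days.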"}, "[8]": {"tested_on": "Human immunodeficiency virus 1", "experiment": "microbe, parasite or virus in culture", "details": "Human immunodeficiency virus 1, pCAAN5342 clone A2"}, "[9]": {"tested_on": "Vesicular stomatitis virus", "experiment": "Antiviral activity against G-glycoprotein expressing VSV", "format": "functional", "summary_of_the_method": "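VSV-G pseudovirus made in HEK293T cells from pVPack-VSV-G, MLV gag-pol pVPack-GP and pFB-luc plasmids. Virus was preincubated 30 min with graded compound concentrations, then added to U87-CD4-CXCR4 cells (1 x 10^4/well, plated overnight).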"}, "[10]": {"experiment": "Apparent permeability from basolateral to apical side in human Caco2 cells at 10 uM at pH 7.4 by LC-MS/MS analysis", "format": "ADME, cell-based", "details": "Caco-2, pH 7.4", "summary_of_the_method": "(§2)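 Caco-2 cells, passage 40-60, seeded on Transwell inserts at 1 x 10^5 cells/cm2 and grown 20 days in DMEM. Monolayers equilibrated 40 min in HBSS. Donor: compound at 10 µM final, 1% DMSO, in HBSS pH 7.4 with lucifer yellow as integrity marker. Sampled at 120 min, A-B and B-A, in duplicate, by LC-MS/MS. Papp = (dQ/dt)/(C0 × A); efflux ratio = Papp(B-A)/Papp(A-B).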"}, "[11]": {"tested_on": "Human immunodeficiency virus 1", "experiment": "Antiviral activity against ENV pseudotyped CCR5-tropic HIV1 subtype D QA013.70I.ENV.M12", "format": "functional", "details": "Human immunodeficiency virus 1, subtype D QA013.70I.ENV.M12", "summary_of_the_method": "as §1"}, "[12]": {"experiment": "Intrinsic clearance in human liver microsomes assessed per mg protein in presence of NADPH by LC-MS/MS analysis", "format": "ADME, microsome", "details": "read-out: CLH"}, "[13]": {"tested_on": "Human immunodeficiency virus 1", "experiment": "microbe, parasite or virus in culture", "details": "Human immunodeficiency virus 1, subtype A QB726.70M.ENV.C4"}, "[14]": {"tested_on": "Human immunodeficiency virus 1", "experiment": "Antiviral activity against ENV pseudotyped CCR5-tropic HIV1 p1054.TC4.1499", "format": "functional", "details": "Human immunodeficiency virus 1, p1054.TC4.1499"}, "[15]": {"experiment": "Apparent permeability from apical to basolateral side in human Caco2 cells at 10 uM at pH 7.4 by LC-MS/MS analysis", "format": "ADME, cell-based", "details": "Caco-2, pH 7.4", "summary_of_the_method": "as §2"}, "[16]": {"tested_on": "Human immunodeficiency virus 1", "experiment": "microbe, parasite or virus in culture", "details": "Human immunodeficiency virus 1, subtype D/A BF535.W6M.ENV.A1"}, "[17]": {"tested_on": "Human immunodeficiency virus 1", "experiment": "Antiviral activity against ENV pseudotyped CCR5-tropic HIV1 subtype C 225925-2, clone 22", "format": "functional", "details": "Human immunodeficiency virus 1, subtype C 225925-2, clone 22", "summary_of_the_method": "as §1"}, "[18]": {"experiment": "Metabolic stability in human liver microsomes assessed as compound remaining at 45 mins in presence of NADPH by LC-MS/MS analysis", "format": "ADME, microsome", "details": "read-out: Stability"}, "[19]": {"experiment": "Aqueous solubility of the compound at 1 to 100 uM in PBS at pH 7.4 after 2 hrs by turbidimetric analysis", "format": "physicochemical", "summary_of_the_method": "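DMSO stocks diluted 1:100 into phosphate-buffered saline pH 7.4, giving 1, 3, 10, 30 and 100 µM final in 1% DMSO. Seven replicate wells per concentration, incubated 2 h at 37 °C, absorbance read at 620 nm. Solubility taken as the concentration giving absorbance above the 1% DMSO vehicle.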"}, "Cytochrome P450 2D6": {"target": "Cytochrome P450 2D6 (Homo sapiens, UniProt P10635)", "sequence (P10635 whole entry)": "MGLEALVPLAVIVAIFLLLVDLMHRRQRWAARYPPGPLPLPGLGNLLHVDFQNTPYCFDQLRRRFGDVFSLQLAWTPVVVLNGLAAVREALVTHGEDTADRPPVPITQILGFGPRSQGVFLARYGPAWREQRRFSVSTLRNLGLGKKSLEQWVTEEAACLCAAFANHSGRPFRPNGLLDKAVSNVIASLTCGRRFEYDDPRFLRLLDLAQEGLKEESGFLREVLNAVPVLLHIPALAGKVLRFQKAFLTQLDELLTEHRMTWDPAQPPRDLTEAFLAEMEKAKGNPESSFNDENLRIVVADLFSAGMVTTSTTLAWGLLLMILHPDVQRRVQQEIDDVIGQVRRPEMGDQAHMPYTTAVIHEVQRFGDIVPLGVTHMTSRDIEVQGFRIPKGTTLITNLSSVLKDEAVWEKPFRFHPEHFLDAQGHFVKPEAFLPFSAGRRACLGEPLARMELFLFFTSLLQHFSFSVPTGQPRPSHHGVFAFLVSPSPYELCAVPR", "experiment": "Inhibition of CYP2D6 in human liver microsomes using dextromethorphan as substrate after 5 mins in presence of NADPH by LC-MS/MS analysis", "format": "ADME"}, "[20]": {"tested_on": "Human immunodeficiency virus 1", "experiment": "Antiviral activity against ENV pseudotyped CCR5-tropic HIV1 subtype C 6936-2, clone 21", "format": "functional", "details": "Human immunodeficiency virus 1, subtype C 6936-2, clone 21", "summary_of_the_method": "as §1"}, "[21]": {"experiment": "Inhibition of HIV1 HXB2 gp120-mediated cell to cell fusion using human MAGI-CCR5 cells as indicator cells and Env/Tat-expressing HL2/3 cells as effector cells preincubated with MAGI-CCR5 cells for 1 hr followed by HL2/3 cells addition by beta-galactosidase reporter gene assay", "details": "Human immunodeficiency virus 1, HXB2"}, "[22]": {"tested_on": "Human immunodeficiency virus 1", "experiment": "microbe, parasite or virus in culture", "details": "Human immunodeficiency virus 1, subtype A/G CRF02_AG clone 263"}, "Cytochrome P450 2C9": {"target": "Cytochrome P450 2C9 (Homo sapiens, UniProt P11712)", "sequence (P11712 whole entry)": "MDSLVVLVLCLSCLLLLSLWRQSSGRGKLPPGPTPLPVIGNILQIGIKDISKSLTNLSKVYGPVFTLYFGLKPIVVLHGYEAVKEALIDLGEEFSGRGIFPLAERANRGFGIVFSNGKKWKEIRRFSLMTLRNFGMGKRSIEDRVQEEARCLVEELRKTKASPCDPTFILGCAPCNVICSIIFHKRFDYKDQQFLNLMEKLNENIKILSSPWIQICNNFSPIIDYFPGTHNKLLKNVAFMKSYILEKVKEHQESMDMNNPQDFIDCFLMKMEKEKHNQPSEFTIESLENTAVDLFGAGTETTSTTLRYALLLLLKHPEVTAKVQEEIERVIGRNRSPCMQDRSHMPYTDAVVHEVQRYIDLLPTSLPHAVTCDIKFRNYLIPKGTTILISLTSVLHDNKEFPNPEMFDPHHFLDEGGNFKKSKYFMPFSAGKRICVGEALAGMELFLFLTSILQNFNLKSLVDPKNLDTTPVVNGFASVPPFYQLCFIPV", "experiment": "Inhibition of CYP2C9 in human liver microsomes using tolbutamide as substrate after 60 mins in presence of NADPH by LC-MS/MS analysis", "format": "ADME"}, "[23]": {"target": "Voltage-gated inwardly rectifying potassium channel KCNH2 (Homo sapiens, UniProt Q12809)", "sequence (Q12809 whole entry)": "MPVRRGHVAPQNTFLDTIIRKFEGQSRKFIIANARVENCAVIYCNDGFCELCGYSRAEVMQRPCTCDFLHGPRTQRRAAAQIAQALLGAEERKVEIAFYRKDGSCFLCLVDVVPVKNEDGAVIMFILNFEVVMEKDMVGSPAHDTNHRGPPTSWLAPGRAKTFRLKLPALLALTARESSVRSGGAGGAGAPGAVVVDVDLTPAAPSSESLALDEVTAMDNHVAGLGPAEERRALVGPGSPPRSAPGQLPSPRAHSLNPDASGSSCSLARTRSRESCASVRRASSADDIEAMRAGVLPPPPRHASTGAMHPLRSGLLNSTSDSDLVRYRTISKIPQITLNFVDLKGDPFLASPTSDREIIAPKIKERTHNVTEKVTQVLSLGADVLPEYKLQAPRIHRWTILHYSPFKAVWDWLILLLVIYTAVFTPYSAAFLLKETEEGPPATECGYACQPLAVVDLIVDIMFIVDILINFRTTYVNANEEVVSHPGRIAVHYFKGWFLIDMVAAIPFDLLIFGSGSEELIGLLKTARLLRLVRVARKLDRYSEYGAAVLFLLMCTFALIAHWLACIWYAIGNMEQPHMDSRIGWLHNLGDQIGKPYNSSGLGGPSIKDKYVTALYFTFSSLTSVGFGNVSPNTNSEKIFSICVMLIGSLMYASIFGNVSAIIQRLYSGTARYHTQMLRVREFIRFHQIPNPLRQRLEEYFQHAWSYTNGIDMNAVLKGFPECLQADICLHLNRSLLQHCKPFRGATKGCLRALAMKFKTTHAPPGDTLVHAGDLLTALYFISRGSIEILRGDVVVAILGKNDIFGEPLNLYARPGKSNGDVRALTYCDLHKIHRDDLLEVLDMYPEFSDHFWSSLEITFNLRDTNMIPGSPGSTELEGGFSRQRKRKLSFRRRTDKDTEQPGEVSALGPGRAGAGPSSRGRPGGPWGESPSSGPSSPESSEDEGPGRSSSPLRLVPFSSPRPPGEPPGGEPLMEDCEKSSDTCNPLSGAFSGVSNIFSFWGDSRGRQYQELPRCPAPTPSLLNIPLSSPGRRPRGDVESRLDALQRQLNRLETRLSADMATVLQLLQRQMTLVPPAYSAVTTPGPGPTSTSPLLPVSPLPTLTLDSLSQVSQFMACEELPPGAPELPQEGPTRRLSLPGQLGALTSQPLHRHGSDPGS", "experiment": "Inhibition of human ERG expressed in CHO cells by patch clamp electrophysiology assay", "format": "cell-based"}, "Cytochrome P450 3A4": {"target": "Cytochrome P450 3A4 (Homo sapiens, UniProt P08684)", "sequence (P08684 whole entry)": "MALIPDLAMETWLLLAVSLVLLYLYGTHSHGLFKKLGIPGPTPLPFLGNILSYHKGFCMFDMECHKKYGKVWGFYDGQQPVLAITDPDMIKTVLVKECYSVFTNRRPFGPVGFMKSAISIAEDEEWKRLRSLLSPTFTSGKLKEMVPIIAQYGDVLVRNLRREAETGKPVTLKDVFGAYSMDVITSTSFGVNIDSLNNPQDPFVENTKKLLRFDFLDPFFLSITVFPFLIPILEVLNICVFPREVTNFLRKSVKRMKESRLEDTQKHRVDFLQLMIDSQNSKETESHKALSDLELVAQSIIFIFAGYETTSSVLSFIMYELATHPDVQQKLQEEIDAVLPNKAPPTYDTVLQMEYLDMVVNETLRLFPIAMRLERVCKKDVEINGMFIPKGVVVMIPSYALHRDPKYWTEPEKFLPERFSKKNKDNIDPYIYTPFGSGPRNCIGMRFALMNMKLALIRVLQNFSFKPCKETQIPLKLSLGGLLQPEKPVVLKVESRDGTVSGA", "experiment": "Inhibition of CYP3A4 in human liver microsomes using midazolam as substrate after 5 mins in presence of NADPH by LC-MS/MS analysis", "format": "ADME"}, "[24]": {"tested_on": "Human immunodeficiency virus 1", "experiment": "microbe, parasite or virus in culture", "details": "Human immunodeficiency virus 1, subtype C QB099.391 M.ENV.B1"}, "[25]": {"experiment": "Cytotoxicity against human TZM-bl cells incubated for 3 days by XTT assay", "format": "cell-based", "details": "TZM-bl cells", "summary_of_the_method": "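TZM-bl cells, 1 x 10^4/well, cultured overnight at 37 °C. Compounds added at graded concentrations for three days.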"}, "[26]": {"experiment": "Unbound fraction in human plasma at 5 uM by LC-MS/MS based equilibrium dialysis", "format": "ADME, cell-free"}, "[27]": {"tested_on": "Human immunodeficiency virus 1", "experiment": "Antiviral activity against ENV pseudotyped CCR5-tropic HIV1 subtype D QD435.100M.ENV.E1", "format": "functional", "details": "Human immunodeficiency virus 1, subtype D QD435.100M.ENV.E1"}, "[28]": {"tested_on": "Human immunodeficiency virus 1", "experiment": "microbe, parasite or virus in culture", "details": "Human immunodeficiency virus 1, AC10.0, clone 29"}, "[29]": {"tested_on": "Human immunodeficiency virus 1", "experiment": "Antiviral activity against ENV pseudotyped CCR5-tropic HIV1 subtype C 25711-2, clone 4", "format": "functional", "details": "Human immunodeficiency virus 1, subtype C 25711-2, clone 4"}, "[30]": {"tested_on": "Human immunodeficiency virus 1", "experiment": "Antiviral activity against HIV1 HXB2 pseudovirus infected in human TZM-bl cells assessed as inhibition of viral entry treated 4 hrs post infection measured after 48 hrs by luciferase reporter gene assay", "format": "functional"}}, "data": [{"molecule": "NCC(NC(=O)c1ccc(-c2cc(F)c(Cl)c(F)c2)[nH]1)c1ncc(CO)s1", "note": "(stereo in doubt)", "values": [{"measurement": "IC50", "setting": "[1]", "value": "> 25", "unit": "µM"}, {"measurement": "IC50", "setting": "[2]", "value": 270, "unit": "nM"}, {"measurement": "IC50", "setting": "[3]", "value": 320, "unit": "nM"}, {"measurement": "IC50", "setting": "[4]", "value": 500, "unit": "nM"}, {"measurement": "IC50", "setting": "[5]", "value": 8.4, "unit": "µM"}, {"measurement": "IC50", "setting": "[6]", "value": 310, "unit": "nM"}, {"measurement": "IC50", "setting": "Cytochrome P450 2C19", "value": "> 25", "unit": "µM"}, {"measurement": "IC50", "setting": "[7]", "value": 320, "unit": "nM"}, {"measurement": "CC50", "setting": "MT2", "value": 37, "unit": "µM"}, {"measurement": "IC50", "setting": "[8]", "value": 600, "unit": "nM"}, {"measurement": "IC50", "setting": "[9]", "value": 26, "unit": "µM"}, {"measurement": "Papp B→A at 10 µM", "setting": "[10]", "value": 17.2, "unit": "×10⁻⁶ cm/s"}, {"measurement": "IC50", "setting": "[11]", "value": 500, "unit": "nM"}, {"measurement": "microsomal CLint", "setting": "[12]", "value": "< 10", "unit": "µL/min/mg"}, {"measurement": "IC50", "setting": "[13]", "value": 510, "unit": "nM"}, {"measurement": "IC50", "setting": "[14]", "value": 650, "unit": "nM"}, {"measurement": "Papp A→B at 10 µM", "setting": "[15]", "value": 1.17, "unit": "×10⁻⁶ cm/s"}, {"measurement": "IC50", "setting": "[16]", "value": 940, "unit": "nM"}, {"measurement": "IC50", "setting": "[17]", "value": 330, "unit": "nM"}, {"measurement": "remaining at […]", "setting": "[18]", "value": 97.4, "unit": "%"}, {"measurement": "solubility kinetic at 2 h", "setting": "[19]", "value": 65, "unit": "µM"}, {"measurement": "IC50", "setting": "Cytochrome P450 2D6", "value": "> 25", "unit": "µM"}, {"measurement": "IC50", "setting": "[20]", "value": 310, "unit": "nM"}, {"measurement": "IC50", "setting": "[21]", "value": 13.3, "unit": "µM"}, {"measurement": "IC50", "setting": "[22]", "value": 600, "unit": "nM"}, {"measurement": "IC50", "setting": "Cytochrome P450 2C9", "value": "> 25", "unit": "µM"}, {"measurement": "IC50", "setting": "[23]", "value": 14.1, "unit": "µM"}, {"measurement": "IC50", "setting": "Cytochrome P450 3A4", "value": "> 25", "unit": "µM"}, {"measurement": "IC50", "setting": "[24]", "value": 510, "unit": "nM"}, {"measurement": "CC50 at 72 h", "setting": "[25]", "value": 39.5, "unit": "µM"}, {"measurement": "fraction unbound at 5 µM", "setting": "[26]", "value": 0.1}, {"measurement": "IC50", "setting": "[27]", "value": 500, "unit": "nM"}, {"measurement": "IC50", "setting": "[28]", "value": 500, "unit": "nM"}, {"measurement": "IC50", "setting": "[29]", "value": 520, "unit": "nM"}]}, {"molecule": "Cc1cn([C@H]2C[C@H](N=[N+]=[N-])[C@@H](CO)O2)c(=O)[nH]c1=O", "note": "[ZIDOVUDINE]", "values": [{"measurement": "inhibition (INH)", "setting": "[30]", "value": 50, "unit": "%"}]}]}
